{"data": "Assay results gathered from unrelated publications", "target": "Death-associated protein kinase 3 (DAPK3, Homo sapiens, UniProt O43293)", "note": "Each line is one published result; the experiments were not run side by side."}
{"SMILES": "CC(C)(O)[C@H]1CC[C@H](Nc2ccc3ncc(-c4cccc(C(F)(F)F)c4)n3n2)CC1", "assay": "enzyme activity, inhibitor", "setting": "1 µM", "endpoint": "remaining activity", "result": "120%"}
{"SMILES": "Nc1ncnc2occ(-c3ccc(NC(=O)Nc4cc(C(F)(F)F)ccc4F)cc3)c12", "assay": "cell-free assay, inhibitor", "setting": "20 µM", "endpoint": "remaining signal", "result": "7.9%"}
{"SMILES": "O=C1NC(=O)c2cc(Nc3ccc(F)cc3)c(Nc3ccc(F)cc3)cc21", "assay": "cell-free assay", "setting": "0.5 µM", "endpoint": "remaining signal", "result": "101%"}
{"SMILES": "O=C(Nc1cnn(-c2csc(C(=O)NC3COC3)c2)c1)Nc1c(F)cccc1Cl", "assay": "enzyme activity, inhibitor", "setting": "5 µM", "endpoint": "remaining activity", "result": "108%"}
{"SMILES": "O=C(Nc1cccnn1)N1CCC(=Cc2cccc(Oc3ccc(C(F)(F)F)cn3)c2)CC1", "assay": "cell-free assay, competition with immobilised ligand", "setting": "1 µM", "endpoint": "remaining binding", "result": "79%"}
{"SMILES": "CN1CC(Oc2cnc(C#N)cc2-c2ccn3nc(NC(=O)C4CC4)cc3c2)C1", "assay": "enzyme activity, inhibitor", "setting": "1 µM", "endpoint": "inhibition", "result": "4%"}
{"SMILES": "COc1cc2ncnc(Nc3ccc(F)c(Cl)c3)c2cc1OCCCN1CCOCC1", "assay": "cell-free assay", "setting": "0.5 µM", "endpoint": "remaining signal", "result": "95.7%"}
{"SMILES": "Cc1ccc(Nc2nccc(N(C)c3ccc4c(C)n(C)nc4c3)n2)cc1S(N)(=O)=O", "assay": "enzyme activity, inhibitor", "setting": "10 µM", "endpoint": "inhibition", "result": "-2%"}
{"SMILES": "COc1cc(Cl)c(C(=O)N[C@@H](CN[C@H]2CC[C@@H](N)CC2)Cc2ccc(C#N)cc2)cc1-c1ccc(CN[C@H](C)c2ccc(C)cc2)o1", "assay": "enzyme activity, inhibitor", "setting": "1 µM", "endpoint": "remaining activity", "result": "89%"}
{"SMILES": "O=C1Nc2ccc(Cl)cc2C1=Cc1cc(Cl)c(O)c(Cl)c1", "assay": "cell-free assay", "setting": "0.5 µM", "endpoint": "remaining signal", "result": "82.3%"}
{"SMILES": "Cn1c2c(c3ccc(Cl)c(Cl)c31)C(C#N)C1(CCNCC1)NC2=O (racemic)", "assay": "thermal stability, DSF", "setting": "10 µM", "endpoint": "ΔTm", "result": "> 8 °C"}
{"SMILES": "Cc1ccc(NC(=O)c2ccc(C)c(C(F)(F)F)c2)cc1C#Cc1nn(C2CCC(O)CC2)c2ncnc(N)c12 (centres unmarked)", "assay": "cell-free assay", "setting": "10 µM", "endpoint": "remaining signal", "result": "110%"}
{"SMILES": "N#CC1(c2ccccn2)CCN(Cc2cc(C(=O)N3CCCC3)c(=O)n3ccccc23)CC1", "assay": "cell-free assay, competition with immobilised ligand", "setting": "1 µM", "endpoint": "remaining binding", "result": "86%"}
{"SMILES": "CCN(CC)CCNC(=O)c1c(C)[nH]c(/C=C2\\C(=O)Nc3ccc(F)cc32)c1C", "assay": "enzyme activity, inhibitor", "setting": "0.3 µM", "endpoint": "inhibition", "result": "35%"}
{"SMILES": "CC(C)(C)c1nc(-c2cccc(NS(=O)(=O)c3c(F)cccc3F)c2F)c(-c2ccnc(N)n2)s1", "assay": "enzyme activity, inhibitor, radiometric", "setting": "1 µM", "endpoint": "remaining activity", "result": "54%"}
{"SMILES": "O=c1nc(-c2ccccn2)sc2ccccc12", "assay": "binding, competition with immobilised ligand", "setting": "1 µM", "endpoint": "remaining binding", "result": "91%"}
{"SMILES": "CNC(=O)c1cc(Oc2ccc(NC(=O)Nc3ccc(Cl)c(C(F)(F)F)c3)cc2)ccn1", "assay": "cell-free assay", "setting": "0.5 µM", "endpoint": "remaining signal", "result": "92.9%"}
{"SMILES": "O=S(=O)(NC1CCC(c2cc(F)ccc2F)(S(=O)(=O)c2ccc(Cl)cc2)CC1)C(F)(F)F (centres unmarked)", "assay": "cell-free assay, competition with immobilised ligand", "setting": "1 µM", "endpoint": "remaining binding", "result": "97%"}
{"SMILES": "COc1cc(-c2cc(-c3ccc(N4CCNCC4)cc3)cnc2C)cc(OC)c1OC", "assay": "enzyme activity, inhibitor", "setting": "0.1 µM", "endpoint": "inhibition", "result": "1%"}
{"SMILES": "CSc1cccnc1N1CCN(Cc2nc3ccccc3[nH]2)CC1", "assay": "cell-free assay, competition with immobilised ligand", "setting": "1 µM", "endpoint": "remaining binding", "result": "100%"}
{"SMILES": "COc1cc2ncnc(Nc3ccc(Oc4ccccc4)c(C)c3C)c2cc1OC", "assay": "enzyme activity, inhibitor", "setting": "1 µM", "endpoint": "inhibition", "result": "1%"}
{"SMILES": "CN([C@@H]1CCc2c(CC(=O)O)c3ccccc3n2C1)S(=O)(=O)c1ccc(F)cc1", "assay": "cell-free assay, competition with immobilised ligand", "setting": "1 µM", "endpoint": "remaining binding", "result": "87%"}
{"SMILES": "Oc1cccc(-c2nc(N3CCOCC3)c3oc4ncccc4c3n2)c1", "assay": "cell-free assay", "setting": "0.5 µM", "endpoint": "remaining signal", "result": "93.1%"}
